Assay results reported in ChEMBL document CHEMBL2169767 (J Med Chem, 2012).
Where a SMILES comes first, the peptide text is derived from it. [ ]: non-standard residue; d: D form. d1Nal = N[C@H](Cc1cccc2ccccc12)C(=O)O; Phg = N[C@H](C(=O)O)c1ccccc1

How the values were obtained:
[1] = biological target: T1, Growth hormone secretagogue receptor type 1 (Homo sapiens, UniProt Q92847); experiment: Displacement of [125I]-His-ghrelin from human ghrelin receptor expressed in COS7 cells incubated for 75 mins by scintillation counting based assay; type: cell-based, COS-7
T1 sequence (Q92847 whole entry): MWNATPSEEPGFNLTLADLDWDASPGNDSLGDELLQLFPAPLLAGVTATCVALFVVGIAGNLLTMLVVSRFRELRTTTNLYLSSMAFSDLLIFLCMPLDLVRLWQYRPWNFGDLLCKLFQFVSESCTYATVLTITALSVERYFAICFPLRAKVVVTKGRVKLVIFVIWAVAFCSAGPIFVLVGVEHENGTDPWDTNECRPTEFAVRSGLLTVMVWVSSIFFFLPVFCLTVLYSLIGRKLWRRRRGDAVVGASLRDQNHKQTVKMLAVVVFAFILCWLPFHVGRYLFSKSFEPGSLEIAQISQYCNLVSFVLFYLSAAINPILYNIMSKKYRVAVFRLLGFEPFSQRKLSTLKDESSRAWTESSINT

[2] = biological target: T1, Growth hormone secretagogue receptor type 1; experiment: Ratio of EC50 of ghrelin to EC50 of compound at human ghrelin receptor expressed in COS 7 cells using [2-3H]myo-inositol by inositol triphosphate turnover assay; type: functional, cell-based
[3] = biological target: T1, Growth hormone secretagogue receptor type 1; experiment: Activation of human ghrelin receptor expressed in COS 7 cells using [2-3H]myo-inositol by inositol triphosphate turnover assay; type: functional, cell-based
In short: (§1)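 Stimulated with seven to nine peptide concentrations, stopped by aspirating medium. Lysate supernatant purified on anion-exchange resin. Emax = difference between constitutive activity and activity at maximal peptide effect; EC50 = half-maximal concentration.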

[4] = biological target: T1, Growth hormone secretagogue receptor type 1; experiment: Agonist activity at FLAG-tagged human ghrelin receptor expressed in COS 7 cells using [2-3H]myo-inositol by inositol triphosphate turnover assay; type: functional, cell-based
In short: (§2)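 COS7 cells transiently or stably (hygromycin B 0.4 mg/mL) transfected with receptor; transient cells exposed 14 h to receptor DNA with metafectene. Day after transfection/seeding, labelled with [2-3H]myo-inositol (2 μCi/mL), then stimulated with seven to nine peptide concentrations; stopped by aspirating medium, lysate supernatant purified on anion-exchange resin. EC50 = half-maximal effect; Emax = difference between constitutive activity and maximal-effect activity.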

[5] = biological target: Growth hormone secretagogue receptor type 1 (Homo sapiens, UniProt Q92847, F119S); experiment: Agonist activity at FLAG-tagged human ghrelin receptor Phe119:Ser mutant expressed in COS 7 cells using [2-3H]myo-inositol by inositol triphosphate turnover assay; type: functional, cell-based
Growth hormone secretagogue receptor type 1 (Homo sapiens, UniProt Q92847, F119S), sequence (Q92847 whole entry F119S): as the sequence (Q92847 whole entry) above, with F119S counted along it

[6] = biological target: Growth hormone secretagogue receptor type 1 (Homo sapiens, UniProt Q92847, S123A); experiment: Agonist activity at FLAG-tagged human ghrelin receptor Ser123:Ala mutant expressed in COS 7 cells using [2-3H]myo-inositol by inositol triphosphate turnover assay; type: functional, cell-based; in short: as §2
Growth hormone secretagogue receptor type 1 (Homo sapiens, UniProt Q92847, S123A), sequence (Q92847 whole entry S123A): as the sequence (Q92847 whole entry) above, with S123A counted along it

[7] = biological target: T1, Growth hormone secretagogue receptor type 1; experiment: Agonist activity at human ghrelin receptor expressed in COS 7 cells using [2-3H]myo-inositol by inositol triphosphate turnover assay relative to untreated control; type: functional, cell-based; in short: as §1
[8] = test system: Rattus norvegicus; experiment: Toxicity in rat assessed as decrease in water consumption at 1 nmol, icv measured over 120 mins; type: organism-based; conditions: in vivo, icv_or_intrathecal, 2 h
[9] = test system: Rattus norvegicus; experiment: Toxicity in rat assessed as decrease in activity at 1 nmol, icv measured over 120 mins; type: organism-based; conditions: in vivo, icv_or_intrathecal, 2 h

IC50 [1] | Ratio EC50 [2] | EC50 [3] | Structure (SMILES) | further results
– | – | > 1 µM | CC(C)C[C@H](NC(=O)[C@H](CC(C)C)NC(=O)[C@@H](Cc1cccc2ccccc12)NC(=O)[C@H](Cc1ccccc1)NC(=O)[C@@H](Cc1cccc2ccccc12)NC(=O)[C@@H](N)CCCCN)C(N)=O | –
– | 9 | – | CC(C)C[C@H](NC(=O)[C@H](CC(C)C)NC(=O)[C@@H](Cc1ccc2ccccc2c1)NC(=O)[C@H](Cc1ccccc1)NC(=O)[C@@H](Cc1c[nH]c2ccccc12)NC(=O)[C@@H](N)CCCCN)C(N)=O | EC50 [4]: 0.0072 µM; EC50 [5]: 0.0134 µM; Ki [1]: 0.234 µM; EC50 [6]: 0.0067 µM; Emax [7]: 156%
– | 12.8 | – | CC(C)C[C@H](NC(=O)[C@H](CC(C)C)NC(=O)[C@@H](Cc1cccc2ccccc12)NC(=O)[C@H](Cc1ccccc1)NC(=O)[C@@H](Cc1c[nH]c2ccccc12)NC(=O)[C@@H](N)CCCCN)C(N)=O | Ki [1]: 0.247 µM; Emax [7]: 54%
– | – | > 1 µM | CC(C)C[C@H](NC(=O)[C@H](CC(C)C)NC(=O)[C@@H](Cc1c[nH]c2ccccc12)NC(=O)[C@@H](NC(=O)[C@@H](Cc1cccc2ccccc12)NC(=O)[C@@H](N)CCCCN)c1ccccc1)C(N)=O (H-K[d1Nal][Phg][dW]LL-NH2) | –

Continued, molecule first:

Structure (SMILES) | IC50 [1] | Ratio EC50 [2] | EC50 [3] | further results
CC(C)C[C@H](NC(=O)[C@H](CC(C)C)NC(=O)[C@H](NC(=O)[C@H](Cc1ccccc1)NC(=O)[C@@H](Cc1c[nH]c2ccccc12)NC(=O)[C@@H](N)CCCCN)C(c1ccccc1)c1ccccc1)C(N)=O | ≥ 1 µM | > 700 | > 1 µM | –
CC(C)C[C@H](NC(=O)[C@H](CC(C)C)NC(=O)[C@@H](Cc1ccc(C(=O)c2ccccc2)cc1)NC(=O)[C@H](Cc1ccccc1)NC(=O)[C@@H](Cc1c[nH]c2ccccc12)NC(=O)[C@@H](N)CCCCN)C(N)=O | ≥ 1 µM | > 700 | > 1 µM | –
CC(C)C[C@H](NC(=O)[C@H](CC(C)C)NC(=O)[C@@H](Cc1ccc(-c2ccccc2)cc1)NC(=O)[C@H](Cc1ccccc1)NC(=O)[C@@H](Cc1c[nH]c2ccccc12)NC(=O)[C@@H](N)CCCCN)C(N)=O | ≥ 1 µM | > 700 | > 1 µM | –
CC(C)C[C@H](NC(=O)[C@H](CC(C)C)NC(=O)[C@@H](Cc1c[nH]c2ccccc12)NC(=O)[C@H](Cc1ccccc1)NC(=O)[C@@H](Cc1cccc2ccccc12)NC(=O)[C@@H](N)CCCCN)C(N)=O | – | – | – | Activity [8]: Toxic; Activity [9]: Toxic
